In ChEMBL document CHEMBL1142148, “Antibiotic susceptibility profile of bifidobacteria as affected by oxgall, acid, and hydrogen peroxide stress” (2007):
≈ marks a conversion by molar mass, not a printed value.

Experiments:
Bifidobacterium animalis [1] = assay: Antimicrobial activity against Bifidobacterium animalis ATCC 27536; type: functional
How it was run: (§1)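 Broth microdilution in MRS plus 0.05% L-cysteine-HCl. Mid-log culture adjusted to OD650 0.1, giving about 2.5 × 10^4 to 5.0 × 10^4 CFU/well, then added to twofold serial dilutions of agent. Plates incubated anaerobically at 37°C for 18 h and read at OD650. MIC is the lowest concentration matching the uninoculated blank OD, taken as the median of four repeats.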

Bifidobacterium bifidum [2] = assay: Antimicrobial activity against Bifidobacterium bifidum R0071; type: functional; how it was run: as §1
Bifidobacterium bifidum [3] = assay: Antimicrobial activity against Bifidobacterium bifidum ATCC 15696; type: functional; how it was run: as §1
Bifidobacterium bifidum [4] = assay: Antimicrobial activity against Bifidobacterium bifidum BB12; type: functional; how it was run: as §1
Bifidobacterium breve [5] = assay: Antimicrobial activity against Bifidobacterium breve ATCC 15700; type: functional; how it was run: as §1
[6] = Antimicrobial activity against Bifidobacterium infantis ATCC 15697; type: functional, Bifidobacterium longum subsp. infantis; conditions: Bifidobacterium longum; how it was run: as §1
Bifidobacterium longum [7] = assay: Antimicrobial activity against Bifidobacterium longum ATCC 15708; type: functional; how it was run: as §1
Bifidobacterium longum [8] = assay: Antimicrobial activity against Bifidobacterium longum R0175; type: functional; how it was run: as §1
Bifidobacterium longum [9] = assay: Antimicrobial activity against Bifidobacterium longum P/N 601377; type: functional; how it was run: as §1
[10] = test system: Bifidobacterium pseudolongum; assay: Antimicrobial activity against Bifidobacterium pseudolongum ATCC 25562; type: functional; how it was run: as §1
[11] = test system: Bifidobacterium thermophilum; assay: Antimicrobial activity against Bifidobacterium thermophilum ATCC 25866; type: functional; how it was run: as §1
Bifidobacterium breve [12] = assay: Antimicrobial activity against Bifidobacterium breve R0070; type: functional; how it was run: as §1
Bifidobacterium animalis [13] = assay: Antimicrobial activity against 60 min 1 M HCl-stressed Bifidobacterium animalis ATCC 27536 after 18 hrs; type: functional
How it was run: (§2)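 Mid-log MRS culture pelleted and resuspended in MRS broth brought to pH 2.0 with 1 M HCl, held anaerobically at 37°C for 60 min, then subcultured in MRS (pH 6.5) for 24 h anaerobically before MIC testing by broth microdilution (as for unstressed cells). Table footnote gives 18 h anaerobic regrowth after the stress. MIC is the median of four repetitions.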

Bifidobacterium bifidum [14] = assay: Antimicrobial activity against 60 min 1 M HCl-stressed Bifidobacterium bifidum R0071 after 18 hrs; type: functional; how it was run: as §2
Bifidobacterium bifidum [15] = assay: Antimicrobial activity against 60 min 1 M HCl-stressed Bifidobacterium bifidum BB12 after 18 hrs; type: functional; how it was run: as §2
Bifidobacterium breve [16] = assay: Antimicrobial activity against 60 min 1 M HCl-stressed Bifidobacterium breve ATCC 15700 after 18 hrs; type: functional; how it was run: as §2
Bifidobacterium breve [17] = assay: Antimicrobial activity against 60 min 1 M HCl-stressed Bifidobacterium breve R0070 after 18 hrs; type: functional; how it was run: as §2
[18] = Antimicrobial activity against 60 min 1 M HCl-stressed Bifidobacterium infantis ATCC 15697 after 18 hrs; type: functional, Bifidobacterium longum subsp. infantis; conditions: Bifidobacterium longum; how it was run: as §2
Bifidobacterium longum [19] = assay: Antimicrobial activity against 60 min 1 M HCl-stressed Bifidobacterium longum ATCC 15707 after 18 hrs; type: functional; how it was run: as §2
Bifidobacterium longum [20] = assay: Antimicrobial activity against 60 min 1 M HCl-stressed Bifidobacterium longum R0175 after 18 hrs; type: functional; how it was run: as §2
Bifidobacterium longum [21] = assay: Antimicrobial activity against 60 min 1 M HCl-stressed Bifidobacterium longum P/N 601377 after 18 hrs; type: functional; how it was run: as §2
[22] = test system: Bifidobacterium pseudolongum; assay: Antimicrobial activity against 60 min 1 M HCl-stressed Bifidobacterium pseudolongum ATCC 25562 after 18 hrs; type: functional; how it was run: as §2
[23] = test system: Bifidobacterium thermophilum; assay: Antimicrobial activity against 60 min 1 M HCl-stressed Bifidobacterium thermophilum ATCC 25866 after 18 hrs; type: functional; how it was run: as §2
Bifidobacterium animalis [24] = assay: Antimicrobial activity against 90 mins oxgall-stressed Bifidobacterium animalis ATCC 27536 after 18 hrs; type: functional
How it was run: (§3)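 Cells pelleted from mid-log MRS culture and resuspended in MRS (initial pH 6.5) with 0.3% (wt/vol) oxgall for 90 min anaerobically at 37°C. They were then regrown in MRS pH 6.5 for 24 h (footnote: 18 h) anaerobically and tested for MIC by the same broth microdilution assay. Median of four repetitions.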

Bifidobacterium bifidum [25] = assay: Antimicrobial activity against 90 mins oxgall-stressed Bifidobacterium bifidum R0071 after 18 hrs; type: functional; how it was run: as §3
Bifidobacterium bifidum [26] = assay: Antimicrobial activity against 90 mins oxgall-stressed Bifidobacterium bifidum ATCC 15696 after 18 hrs; type: functional; how it was run: as §3
Bifidobacterium bifidum [27] = assay: Antimicrobial activity against 90 mins oxgall-stressed Bifidobacterium bifidum BB12 after 18 hrs; type: functional; how it was run: as §3
Bifidobacterium breve [28] = assay: Antimicrobial activity against 90 mins oxgall-stressed Bifidobacterium breve ATCC 15700 after 18 hrs; type: functional; how it was run: as §3
Bifidobacterium breve [29] = assay: Antimicrobial activity against 90 mins oxgall-stressed Bifidobacterium breve R0070 after 18 hrs; type: functional; how it was run: as §3
[30] = Antimicrobial activity against 90 mins oxgall-stressed Bifidobacterium infantis ATCC 15697 after 18 hrs; type: functional, Bifidobacterium longum subsp. infantis; conditions: Bifidobacterium longum; how it was run: as §3
Bifidobacterium longum [31] = assay: Antimicrobial activity against 90 mins oxgall-stressed Bifidobacterium longum ATCC 15707 after 18 hrs; type: functional; how it was run: as §3
Bifidobacterium longum [32] = assay: Antimicrobial activity against 90 mins oxgall-stressed Bifidobacterium longum ATCC 15708 after 18 hrs; type: functional; how it was run: as §3
Bifidobacterium longum [33] = assay: Antimicrobial activity against Bifidobacterium longum ATCC 15707; type: functional; how it was run: as §1
Bifidobacterium longum [34] = assay: Antimicrobial activity against 90 mins oxgall-stressed Bifidobacterium longum R0175 after 18 hrs; type: functional; how it was run: as §3
Bifidobacterium longum [35] = assay: Antimicrobial activity against 90 mins oxgall-stressed Bifidobacterium longum P/N 601377 after 18 hrs; type: functional; how it was run: as §3
[36] = test system: Bifidobacterium pseudolongum; assay: Antimicrobial activity against 90 mins oxgall-stressed Bifidobacterium pseudolongum ATCC 25562 after 18 hrs; type: functional; how it was run: as §3
[37] = test system: Bifidobacterium thermophilum; assay: Antimicrobial activity against 90 mins oxgall-stressed Bifidobacterium thermophilum ATCC 25866 after 18 hrs; type: functional; how it was run: as §3
Bifidobacterium animalis [38] = assay: Antimicrobial activity against 90 mins hydrogen peroxide-stressed Bifidobacterium animalis ATCC 27536 after 18 hrs; type: functional
How it was run: (§4)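 Stress applied for 90 min at 37°C under anaerobic conditions, using MRS (initial pH 6.5) containing H2O2 at each strain's own inhibitory concentration. The H2O2 level was set beforehand by microplate tolerance testing. Challenged cells were regrown in MRS for 24 h (footnote: 18 h) before MIC testing by broth microdilution. Median of four repetitions.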

Bifidobacterium bifidum [39] = assay: Antimicrobial activity against 90 mins hydrogen peroxide-stressed Bifidobacterium bifidum R0071 after 18 hrs; type: functional; how it was run: as §4
Bifidobacterium bifidum [40] = assay: Antimicrobial activity against 90 mins hydrogen peroxide-stressed Bifidobacterium bifidum BB12 after 18 hrs; type: functional; how it was run: as §4
Bifidobacterium breve [41] = assay: Antimicrobial activity against 90 mins hydrogen peroxide-stressed Bifidobacterium breve ATCC 15700 after 18 hrs; type: functional; how it was run: as §4
Bifidobacterium breve [42] = assay: Antimicrobial activity against 90 mins hydrogen peroxide-stressed Bifidobacterium breve R0070 after 18 hrs; type: functional; how it was run: as §4
Bifidobacterium longum [43] = assay: Antimicrobial activity against 90 mins hydrogen peroxide-stressed Bifidobacterium longum ATCC 15707 after 18 hrs; type: functional; how it was run: as §4
Bifidobacterium longum [44] = assay: Antimicrobial activity against 90 mins hydrogen peroxide-stressed Bifidobacterium longum ATCC 15708 after 18 hrs; type: functional; how it was run: as §4
Bifidobacterium longum [45] = assay: Antimicrobial activity against 90 mins hydrogen peroxide-stressed Bifidobacterium longum R0175 after 18 hrs; type: functional; how it was run: as §4
Bifidobacterium longum [46] = assay: Antimicrobial activity against 90 mins hydrogen peroxide-stressed Bifidobacterium longum P/N 601377 after 18 hrs; type: functional; how it was run: as §4
[47] = test system: Bifidobacterium thermophilum; assay: Antimicrobial activity against 90 mins hydrogen peroxide-stressed Bifidobacterium thermophilum ATCC 25866 after 18 hrs; type: functional; how it was run: as §4

What does the source list for `NC[C@@H]1O[C@H](O[C@H]2[C@@H](O)[C@H](O[C@@H]3[C@@H](O)[C@H](N)C[C@H](N)[C@H]3O[C@H]3O[C@H](CN)[C@@H](O)[C@H](O)[C@H]3N)O[C@@H]2CO)[C@H](N)[C@@H](O)[C@@H]1O` [FRAMYCETIN]?
MIC (Bifidobacterium animalis [1]): 250 µg/mL (≈ 407 µM); MIC (Bifidobacterium bifidum [2]): 250 µg/mL (≈ 407 µM); MIC (Bifidobacterium bifidum [3]): 250 µg/mL (≈ 407 µM); MIC (Bifidobacterium bifidum [4]): 250 µg/mL (≈ 407 µM); MIC (Bifidobacterium breve [5]): 250 µg/mL (≈ 407 µM); MIC [6]: 250 µg/mL (≈ 407 µM); MIC (Bifidobacterium longum [7]): 250 µg/mL (≈ 407 µM); MIC (Bifidobacterium longum [8]): 250 µg/mL (≈ 407 µM); MIC (Bifidobacterium longum [9]): 125 µg/mL (≈ 203 µM); MIC [10]: 250 µg/mL (≈ 407 µM); MIC [11]: 250 µg/mL (≈ 407 µM); MIC (Bifidobacterium breve [12]): 250 µg/mL (≈ 407 µM); MIC (Bifidobacterium animalis [13]): 250 µg/mL (≈ 407 µM); MIC (Bifidobacterium bifidum [14]): 250 µg/mL (≈ 407 µM); MIC (Bifidobacterium bifidum [15]): 125 µg/mL (≈ 203 µM); MIC (Bifidobacterium breve [16]): 125 µg/mL (≈ 203 µM); MIC (Bifidobacterium breve [17]): 250 µg/mL (≈ 407 µM); MIC [18]: 250 µg/mL (≈ 407 µM); MIC (Bifidobacterium longum [19]): 500 µg/mL (≈ 813 µM); MIC (Bifidobacterium longum [20]): 250 µg/mL (≈ 407 µM); MIC (Bifidobacterium longum [21]): 250 µg/mL (≈ 407 µM); MIC [22]: 250 µg/mL (≈ 407 µM); MIC [23]: 250 µg/mL (≈ 407 µM); MIC (Bifidobacterium animalis [24]): 125 µg/mL (≈ 203 µM); MIC (Bifidobacterium bifidum [25]): 62.5 µg/mL (≈ 102 µM); MIC (Bifidobacterium bifidum [26]): 250 µg/mL (≈ 407 µM); MIC (Bifidobacterium bifidum [27]): 250 µg/mL (≈ 407 µM); MIC (Bifidobacterium breve [28]): 125 µg/mL (≈ 203 µM); MIC (Bifidobacterium breve [29]): 62.5 µg/mL (≈ 102 µM); MIC [30]: 500 µg/mL (≈ 813 µM); MIC (Bifidobacterium longum [31]): 125 µg/mL (≈ 203 µM); MIC (Bifidobacterium longum [32]): 500 µg/mL (≈ 813 µM); MIC (Bifidobacterium longum [33]): 250 µg/mL (≈ 407 µM); MIC (Bifidobacterium longum [34]): 62.5 µg/mL (≈ 102 µM); MIC (Bifidobacterium longum [35]): 62.5 µg/mL (≈ 102 µM); MIC [36]: 250 µg/mL (≈ 407 µM); MIC [37]: 125 µg/mL (≈ 203 µM); MIC (Bifidobacterium animalis [38]): 500 µg/mL (≈ 813 µM); MIC (Bifidobacterium bifidum [39]): 125 µg/mL (≈ 203 µM); MIC (Bifidobacterium bifidum [40]): 250 µg/mL (≈ 407 µM); MIC (Bifidobacterium breve [41]): 250 µg/mL (≈ 407 µM); MIC (Bifidobacterium breve [42]): 250 µg/mL (≈ 407 µM); MIC (Bifidobacterium longum [43]): 250 µg/mL (≈ 407 µM); MIC (Bifidobacterium longum [44]): 250 µg/mL (≈ 407 µM); MIC (Bifidobacterium longum [45]): 125 µg/mL (≈ 203 µM); MIC (Bifidobacterium longum [46]): 125 µg/mL (≈ 203 µM); MIC [47]: 500 µg/mL (≈ 813 µM)
